Consider ten compounds from ChEMBL document CHEMBL4680189, “Immunosuppressive properties of amino acid and peptide derivatives of mycophenolic acid” (Eur J Med Chem, 2020).

Data set [1] has as its system Jurkat. Kind of data set: Immunosuppression-mediated cytotoxicity against human Jurkat T cells assessed as reduction in cell viability incubated for 48 hrs by MTT assay. The class given is cell-based. In a few lines: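 Jurkat cells in RPMI-1640 with 10% FBS and P/S, 50×10^3 cells/well, exposed in triplicate to serial dilutions from 1 mg/mL (DMSO/medium) for 48 h at 37 °C, 5% CO2. MTT (5 mg/ml) then added for 3 h. Formazan dissolved in 0.4 N HCl–isopropanol, absorbance read at 570 nm. IC50 from curve fitting; viability at 1 mg/mL used where IC50 could not be reached.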
In general terms: Formazan colour is commonly taken as a measure of viable cells.

The nature of data set [2]: Immunosuppression-mediated cytotoxicity against anti-CD3/anti-CD28-stimulated human PBMC cells assessed as reduction in cell viability incubated for 72 hrs by MTT assay. The class given is cell-based. The procedure, abridged:
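PBMC from buffy coats of healthy donors, isolated on a Ficoll gradient with erythrocyte lysis. Plated at 50×10^3 cells/well with anti-CD3/anti-CD28, serial compound dilutions, in triplicate. Incubated 72 h, 37 °C, 5% CO2. MTT added for 3 h, formazan dissolved in acidified isopropanol (0.4 N HCl), A570 read. Three donors averaged; IC50 from curve fit.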

Data set [3] has as its system Jurkat. Briefly: Immunosuppression-mediated antiproliferative activity against human Jurkat T cells assessed as inhibition of cell growth incubated for 48 hrs by VPD450 staining based flow cytometry. The data set is classed as functional. In a few lines:
(§1)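 Cells stained with VPD450 (2 μL of 1 mM dye per 10-30×10^6 cells in 1 mL PBS, 15 min, 37 °C), washed. PBMC: 50×10^3 cells/well with anti-CD3/anti-CD28, serial compound dilutions, 72 h. Jurkat: 50×10^3 cells/well, 48 h. 37 °C, 5% CO2, triplicate. Dye dilution by flow cytometry; EC50 from curve fit.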
For orientation: Flow cytometry measures light scatter and fluorescence of single cells or particles in a stream.

The nature of data set [4]: Immunosuppression-mediated antiproliferative activity against anti-CD3/anti-CD28-stimulated human PBMC cells assessed as inhibition of cell growth incubated for 72 hrs by VPD450 staining based flow cytometry. The class given is functional. In a few lines: as §1
Data set [5] is described as follows: Selectivity index, ratio of IC50 for cytotoxicity against human Jurkat T cells by MTT assay to EC50 for antiproliferative activity against human Jurkat T cells by VPD450 staining based flow cytometry. The procedure, abridged: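 Jurkat IC50 from the 48 h MTT assay (50×10^3 cells/well, triplicate) divided by Jurkat EC50. […] Cells treated 48 h with serial dilutions, then dye dilution read by flow cytometry and fitted.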

A short description of data set [6]: Selectivity index, ratio of IC50 for cytotoxicity against human PBMC by MTT assay to EC50 for antiproliferative activity against human PBMC by VPD450 staining based flow cytometry. In a few lines: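 Ratio of the MTT cytotoxicity IC50 (72 h, stimulated PBMC) to the VPD450 antiproliferative EC50 (72 h, stimulated PBMC), both from fitted concentration-response curves.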

The subject of another data set is PBMC. Kind of data set: Immunosuppression-mediated antiproliferative activity against anti-CD3/anti-CD28-stimulated human PBMC cells assessed as inhibition of cell growth incubated for 72 hrs in presence of GMP by VPD450 staining based flow cytometry. The data set is classed as functional. The procedure, abridged:
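VPD450-stained PBMC, 50×10^3 cells/well, anti-CD3/anti-CD28 stimulation, serial compound dilutions plus GMP at 50 μM in the well. Incubated 72 h at 37 °C, 5% CO2, in triplicate. Proliferation read by flow cytometry as dye dilution and expressed relative to controls.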

Data set [7] can be described thus: Stability in human Jurkat T cells assessed as compound remaining at EC50 concentration after 5 days by HPLC-MS analysis. The data set is classed as ADME, cell-based. The following applies: time 5 day, read-out: Stabilty. The procedure, abridged: (§2)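 Compounds incubated at their EC50 concentrations with Jurkat cells for 5 days, sampled daily. Amount measured by HPLC-MS: C18 column at 40 °C, 0.4 mL/min, 0.1% HCOOH water to ACN/MeOH gradient, UV 254 nm, ESI-MS. Peak area on day 1 taken as 100%.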

Data set [8] relates to Jurkat. Briefly: Immunosuppression-mediated antiproliferative activity against human Jurkat T cells assessed as inhibition of cell growth at 1 mg/ml incubated for 48 hrs by VPD450 staining based flow cytometry relative to control. The data set is classed as functional. Also on record: scale not given: the % may be the effect or the level left. The procedure, abridged:
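Jurkat cells stained with VPD450 (2 μL of 1 mM dye per 10-30×10^6 cells, 15 min, 37 °C) and plated at 50×10^3 cells/well. Compound added at the top concentration, 1 mg/mL (1 mg dissolved in 20 μL DMSO, made up to 1 mL with medium). 48 h at 37 °C, 5% CO2, in triplicate. Read by flow cytometry; […].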

The nature of data set [9]: Stability in human Jurkat T cells assessed as compound remaining at EC50 concentration after 3 days by HPLC-MS analysis. The class given is ADME, cell-based. The settings on record: time 3 day, read-out: Stabilty. In a few lines:
as §2

Data set [10] has as its system Jurkat. Briefly: Immunosuppression-mediated cytotoxicity against human Jurkat T cells assessed as reduction in cell viability at 1 mg/ml incubated for 48 hrs by MTT assay relative to control. The class given is cell-based. In a few lines:
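Jurkat cells (RPMI-1640, 10% FBS) plated at 50×10^3 cells/well and exposed to 1 mg/mL compound (1 mg in 20 μL DMSO, made up to 1 mL with medium). 48 h at 37 °C, 5% CO2, in triplicate. MTT (5 mg/mL stock) for 3 h, acidified isopropanol, A570. Viability calculated at that concentration.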

A short description of data set [11]: Immunosuppression-mediated cytotoxicity against anti-CD3/anti-CD28-stimulated human PBMC cells assessed as reduction in cell viability at 1 mg/ml incubated for 72 hrs by MTT assay relative to control. The class given is cell-based. In a few lines: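 Anti-CD3/anti-CD28-stimulated PBMC, 50×10^3 cells/well, exposed to compound at the highest concentration, 1 mg/mL, for 72 h at 37 °C, 5% CO2, in triplicate. MTT for 3 h, acidified isopropanol, A570. Viability calculated at that concentration; three donors averaged.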

The source made the active and inactive calls. The calls are words filed in the database; no cut-off is given here. Where a SMILES comes first, the peptide text is derived from it. [ ]: non-standard residue; d: D form. The star is where a group is joined. Mycophenolyl = COc1c(C)c2c(c(O)c1C/C=C(\C)CCC(=O)*)C(=O)OC2; Arg(NO2) = N=C(NCCC[C@H](N)C(=O)O)N[N+](=O)[O-]; βAla = NCCC(=O)O Bounds are passed on as bounds.

What is called IC50 is the concentration that inhibits the measured activity by half. By EC50 is commonly meant the concentration needed to bring the measured effect to its halfway point.

With `COC(=O)[C@@H](NC(=O)CC/C(C)=C/Cc1c(O)c2c(c(C)c1OC)COC2=O)[C@@H](C)O`, the IC50 was 17 µM with Jurkat [1] and 57 µM in [2]. Further, the EC50 (in the data set on Jurkat [3]; in data set [4]) was 10 µM each time. Moreover, the figures for the “Ratio IC50/EC50” value in data set [5] and in data set [6] were 1.8 and 5.7, respectively. Further, the result in the data set on PBMC was inactive. The remaining at 120 h in data set [7] is above 40%.
Take `COC(=O)[C@H](CCCNC(=N)N[N+](=O)[O-])NC(=O)[C@@H]1CCCN1C(=O)[C@H](CCCCNC(=O)[C@H](C)N)NC(=O)[C@@H](NC(=O)CC/C(C)=C/Cc1c(O)c2c(c(C)c1OC)COC2=O)[C@@H](C)O` (Mycophenolyl-TK(Ala)P[Arg(NO2)]-OMe): the IC50 is 1000 µM in the data set on Jurkat [1] and 560 µM in data set [2]. Also, the 50% effective concentration (EC50) in data set [4] was 259 µM. For the same compound, in the data set with Jurkat [8], the Activity is 55.31%. Also, in [6], the “Ratio IC50/EC50” value was 2.2. Further, the remaining at 72 h in data set [9] was determined as 50%.
In the case of `COC(=O)[C@H](CCCNC(=N)N[N+](=O)[O-])NC(=O)[C@@H]1CCCN1C(=O)[C@H](CCCCNC(=O)[C@@H](N)C(C)C)NC(=O)[C@@H](NC(=O)CC/C(C)=C/Cc1c(O)c2c(c(C)c1OC)COC2=O)[C@@H](C)O` (Mycophenolyl-TK(Val)P[Arg(NO2)]-OMe), the Activity in the data set with Jurkat [10] is reported as 66.56%; in data set [11], 56.81%; in the data set on Jurkat [8], 55.1%. Moreover, in data set [4], the EC50 is 432 µM. Also, the result in the data set on PBMC was inactive.
Take `COC(=O)[C@H](CCCNC(=N)N[N+](=O)[O-])NC(=O)[C@@H]1CCCN1C(=O)[C@H](CCCCN)NC(=O)[C@@H](NC(=O)CC/C(C)=C/Cc1c(O)c2c(c(C)c1OC)COC2=O)[C@@H](C)O` (Mycophenolyl-TKP[Arg(NO2)]-OMe): the Activity is reported as 85.82% with Jurkat [10], 99.09% in data set [11] and 60.78% with Jurkat [8]. For the same compound, the EC50 in data set [4] is 130 µM.
In the case of `COC(=O)[C@@H](NC(=O)[C@H](CCCCNC(=O)CN)NC(=O)[C@@H]1CCCN1C(=O)[C@H](CCCNC(=N)N[N+](=O)[O-])NC(=O)CC/C(C)=C/Cc1c(O)c2c(c(C)c1OC)COC2=O)[C@@H](C)O` (Mycophenolyl-[Arg(NO2)]PK(Gly)T-OMe), the results for the IC50 (in the data set with Jurkat [1]; in data set [2]) were 1100 µM and 865 µM, respectively. Besides, in [4], the EC50 was 566 µM. Besides, the Activity in the data set on Jurkat [8] is recorded as 56.72%. Further, the “Ratio IC50/EC50” value in [6] is reported as 1.5.
As to `CC[C@H](C)[C@H](N)C(=O)NCCCC[C@H](NC(=O)[C@@H]1CCCN1C(=O)[C@H](CCCNC(=N)N[N+](=O)[O-])NC(=O)CC/C(C)=C/Cc1c(O)c2c(c(C)c1OC)COC2=O)C(=O)N[C@H](C(=O)OC)[C@@H](C)O` (Mycophenolyl-[Arg(NO2)]PK(Ile)T-OMe), the IC50 in data set [2] was 533 µM. Further, the values for the Activity in the data set with Jurkat [10] and in the data set with Jurkat [8] were 52.48% and 52.77%, respectively. In addition, in data set [4], the concentration for a half-maximal effect (EC50) is 152 µM. The “Ratio IC50/EC50” value in data set [6] stood at 3.5.
The corresponding values for `COC(=O)[C@@H](NC(=O)[C@H](CCCCNC(=O)[C@@H](N)CC(C)C)NC(=O)[C@@H]1CCCN1C(=O)[C@H](CCCNC(=N)N[N+](=O)[O-])NC(=O)CC/C(C)=C/Cc1c(O)c2c(c(C)c1OC)COC2=O)[C@@H](C)O` (Mycophenolyl-[Arg(NO2)]PK(Leu)T-OMe) are 519 µM, 61.34%, 63.04%, 161 µM and 3.2.
Consider `COC(=O)[C@@H](NC(=O)[C@H](CCCCNC(=O)[C@@H](N)C(C)C)NC(=O)[C@@H]1CCCN1C(=O)[C@H](CCCNC(=N)N[N+](=O)[O-])NC(=O)CC/C(C)=C/Cc1c(O)c2c(c(C)c1OC)COC2=O)[C@@H](C)O` (Mycophenolyl-[Arg(NO2)]PK(Val)T-OMe), for which the IC50 in data set [2] was determined as 548 µM. In addition, in the data set on Jurkat [10], the Activity is listed as 63.35%. In addition, the results for the EC50 (with Jurkat [3]; in data set [4]) were 556 µM and 129 µM, respectively. Further, the “Ratio IC50/EC50” value in data set [6] was 4.3. In addition, the result in the data set with PBMC was inactive.
Take `COC(=O)[C@@H](NC(=O)[C@H](CCCCNC(=O)CCN)NC(=O)[C@@H]1CCCN1C(=O)[C@H](CCCNC(=N)N[N+](=O)[O-])NC(=O)CC/C(C)=C/Cc1c(O)c2c(c(C)c1OC)COC2=O)[C@@H](C)O` (Mycophenolyl-[Arg(NO2)]PK(βAla)T-OMe): the IC50 turned out to be 786 µM with Jurkat [1] and 588 µM in data set [2]. Besides, in data set [4], the EC50 came out at 154 µM. For the same compound, the Activity with Jurkat [8] worked out at 75.89%. In addition, in [6], the “Ratio IC50/EC50” value worked out at 3.8.
Turning to `COC(=O)[C@@H](NC(=O)[C@H](CCCCN)NC(=O)[C@@H]1CCCN1C(=O)[C@H](CCCNC(=N)N[N+](=O)[O-])NC(=O)CC/C(C)=C/Cc1c(O)c2c(c(C)c1OC)COC2=O)[C@@H](C)O` (Mycophenolyl-[Arg(NO2)]PKT-OMe), the IC50 stood at 971 µM in the data set with Jurkat [1] and 634 µM in data set [2]. The EC50 in the data set on Jurkat [3] was found to be 664 µM; in [4], 35.4 µM. The results for the “Ratio IC50/EC50” value in data set [5] and in data set [6] were 1.5 and 18, respectively. Further, the result in the data set on PBMC was inactive. Moreover, in data set [9], the remaining at 72 h amounted to 50%.
